Results from ChEMBL document CHEMBL4270599, “Synthesis of a 3'-C-ethynyl-β-d-ribofuranose purine nucleoside library: Discovery of C7-deazapurine analogs as potent antiproliferative nucleosides” (Eur J Med Chem, 2018).
pEC50: −log10 of the molar value.

test system: Vaccinia virus; assay: Antiviral activity against Vaccinia virus Lederle infected in HELF cells assessed as inhibition of virus-induced cytopathogenicity; assay type: functional, organism-based; conditions: Orthopoxvirus vaccinia
Procedure, shortened: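 Confluent human embryonic lung fibroblast monolayers in 96-well plates were infected with 100 CCID50 of virus or, for VZV, 20 PFU, in the presence of varying compound concentrations. For HCMV/VZV-type assays, residual virus was removed after 1–2 h before compound addition. Cytopathicity or plaque formation was scored once complete in untreated infected controls. […] Highest concentration tested was 100 μM.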

Question: How did the pEC50 turn out when `C#C[C@@]1(O)[C@@H](CO)O[C@@H](n2ccc3c(Cl)ccnc32)[C@@H]1O` was run?
Answer: < 4.00

Question: How did the pEC50 turn out when `C#C[C@@]1(O)[C@@H](CO)O[C@@H](n2cc(Br)c3c(Cl)ccnc32)[C@@H]1O` was run?
Answer: < 4.00

Question: `CC[C@@]1(O)[C@@H](CO)O[C@@H](n2cc(Cl)c3c(N)ncnc32)[C@@H]1O` was tested. Which pEC50 did it give?
Answer: 6.14

Question: How did the pEC50 turn out when `C#C[C@@]1(O)[C@@H](CO)O[C@@H](n2cc(I)c3c(Cl)ccnc32)[C@@H]1O` was run?
Answer: < 4.00

Question: `C#C[C@@]1(O)[C@@H](CO)O[C@@H](n2cc(Cl)c3c(Cl)ccnc32)[C@@H]1O` was tested. Which pEC50 did it give?
Answer: < 4.00

Question: With `Nc1nc2c(ncn2COCCO)c(=O)[nH]1` [ACYCLOVIR] as the compound, how does the pEC50 read?
Answer: < 3.60

Question: How did the pEC50 turn out when `Nc1nc2c(ncn2COC(CO)CO)c(=O)[nH]1` [GANCICLOVIR] was run?
Answer: < 4.00
